PostGolgi ctrl: growth of the yeast control strain, post-Golgi counter-screen. efflux-deficient yeast background strain, growth absorbance A615, 16 h. inhibition, % at 10 µM. hit rate 5% among 98,000. AID 738
PLAP activator: activates human placental alkaline phosphatase; P05187; purified PLAP enzyme, luminescent substrate read-out; hits give high values; activation fold at 20 µM; hit rate 1.2% among 96,000; in the data active = activation fold above about 2
HePTP inh: inhibitors of human HePTP phosphatase. recombinant HePTP phosphatase activity, OD absorbance. P35236. AID 521. hit rate 0.64% among 110,000. inhibition, % at 20 µM; in the data active = inhibition above about 50%;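 also: plate controls were vehicle for no effect and reference inhibitor for full effect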
Target sequence (P35236 whole entry, looked up): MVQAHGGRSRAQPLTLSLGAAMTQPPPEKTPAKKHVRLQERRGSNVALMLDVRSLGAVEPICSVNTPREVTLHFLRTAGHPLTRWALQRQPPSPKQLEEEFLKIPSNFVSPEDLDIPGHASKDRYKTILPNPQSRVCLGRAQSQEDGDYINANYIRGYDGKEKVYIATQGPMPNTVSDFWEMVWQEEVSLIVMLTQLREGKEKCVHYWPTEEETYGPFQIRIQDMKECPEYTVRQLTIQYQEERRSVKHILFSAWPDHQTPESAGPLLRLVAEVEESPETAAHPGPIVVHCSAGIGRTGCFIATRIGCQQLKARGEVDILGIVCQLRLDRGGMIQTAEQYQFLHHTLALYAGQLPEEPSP
tolC growth inh: growth inhibitors of E. coli BW25113 tolC mutant; hit rate 2.2% among 65,000; OD615; growth inhibition, % at 10 µM (by protocol);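 active = growth inhibition at or above a cutoff equal to the mean over every tested compound plus 3 SD, cut at about 60% in these data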;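 also: growth measured after 20 h incubation at 37 °C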
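Test system: E. coli BW25113 ΔtolC::kan bacteria | Medium: Kanamycin-containing LB broth (50 µg/mL) | Dosing: One dose of 10 µM final | Times: 20 h incubation with compound, 37 °C | Detection: Optical density read at 615 nm | Read-out basis: Percent growth inhibition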
PostGolgi yeast: growth inhibition of a yeast mutant, post-Golgi transport screen | hit rate 0.9% among 98,000 | post-Golgi transport phenotypic cell assay | AID 739 | inhibition, % at 10 µM;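 also: yeast cells grown in 1536-well plates; yeast grown about 18 h at 30C before absorbance read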
E coli WT exp: blocks growth of wild type E. coli BW25113 | OD600 absorbance | growth inhibition, % at 100 µM | hit rate 0.15% among 98,000;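 active = growth inhibition above about 50% at one test dose, limit read from the data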;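 also: growth measured after 20 h incubation at 37 °C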
Numbers without * were called inactive. This is a sample that favours compounds with a hit; in the whole collection about 5.4% have one here. Rule as the data show it, unless noted: active = inhibition above about 30%; inactive = the rest.

For CN(C)S(=O)(=O)Oc1ccsc1C(=O)Nc1cccc(Cl)c1 the results were PostGolgi ctrl 22, PLAP activator 0.8, PostGolgi yeast -7 and E coli WT exp 1.
CC(=O)c1cc(CN2CCCCC2)cc(OC(C)C)c1 was read as HePTP inh -3 and tolC growth inh 1.
For O=C(Nc1ccccc1C(=O)OCc1nnc(-c2ccccc2)o1)c1ccco1 the results were PostGolgi ctrl 48*, PLAP activator 1.4, HePTP inh 4, tolC growth inh 6, PostGolgi yeast -1 and E coli WT exp -11.
C=CCOC(=O)C1=C(C)Nc2ncnn2C1c1cc(Br)ccc1F (stereo not drawn) was read as PostGolgi ctrl 12, PLAP activator 1.2, HePTP inh 2, tolC growth inh 9, PostGolgi yeast 8 and E coli WT exp 3.
`Cc1c2c(nc3c(C(=O)NC4CCCCC4C)cnn13)CCCC2` (stereo not drawn) gave PostGolgi ctrl 56*, PLAP activator 1.1, HePTP inh 4, tolC growth inh 37, PostGolgi yeast -2 and E coli WT exp 2.
CC(C)(C)NC(=O)CN(Cc1cccs1)C(=O)c1csnn1 was read as PostGolgi ctrl 31*, PLAP activator 1, HePTP inh -1, tolC growth inh -16, PostGolgi yeast -10 and E coli WT exp -4.
For O=C(CN1C(=O)c2cccc3cccc1c23)Nc1ccc2c(c1)OCO2 the results were PostGolgi ctrl 13, PLAP activator 0.9, HePTP inh -2, tolC growth inh 18, PostGolgi yeast -4 and E coli WT exp -2.
`CSc1nc(C)cc(Oc2ccc(OCCOc3ccccc3)nn2)n1` gave PostGolgi ctrl 0, PLAP activator 1.2, PostGolgi yeast -1 and E coli WT exp -3.
Cc1cccc2cc(CN(C(=O)c3cnccn3)C3CCCCC3)c(Cl)nc12 was read as PostGolgi ctrl 33*, PLAP activator 1.5, PostGolgi yeast -4 and E coli WT exp -6.
For CCOC(=O)n1c(=O)n(Cc2ccccc2)c2ccccc21 the results were PostGolgi ctrl 12, PLAP activator 0.9, PostGolgi yeast 12 and E coli WT exp 3.
`CCn1c(C)cc2c(c1=O)C(c1ccccc1)C(C(=O)OC)=C(N)O2` (stereo not drawn) gave PostGolgi ctrl 8, PLAP activator 1.1, PostGolgi yeast -6 and E coli WT exp -2.
Screening Cc1ccc(O)c(CC(C)C)n1 returned PostGolgi ctrl 0, PLAP activator 0.9, HePTP inh -3, tolC growth inh -18, PostGolgi yeast 6 and E coli WT exp 4.
Screening O=C(COc1ccc2ccccc2c1Br)N1CCN(c2ccccn2)CC1 returned PostGolgi ctrl 37*, PLAP activator 1.1, HePTP inh -4, tolC growth inh 93*, PostGolgi yeast -14 and E coli WT exp -15.
O=C(NCc1ccc2c(c1)OCO2)C1CCN(Cc2cnn(-c3ccccc3)c2-n2cccc2)CC1 was read as PostGolgi ctrl 6, PLAP activator 2.5*, HePTP inh -2, tolC growth inh 2, PostGolgi yeast 0 and E coli WT exp -1.
For COc1ccc(Cc2nn3c(-c4ccccc4Br)nnc3s2)cc1 the results were PostGolgi ctrl 45*, PLAP activator 1.3, HePTP inh 5, tolC growth inh 44, PostGolgi yeast 1 and E coli WT exp -10.
For COC(/C=C/Nc1ccc(OC)cc1)=C(C#N)C#N the results were PostGolgi ctrl 31*, PLAP activator 1.1, PostGolgi yeast 0 and E coli WT exp 1.
Cc1cc2ncc(-c3ccc(Cl)cc3)c(N)n2n1 was read as PostGolgi ctrl 14, PLAP activator 2*, HePTP inh 15, tolC growth inh 17, PostGolgi yeast -4 and E coli WT exp 20.
For Cc1sc2nc(CN(Cc3cccs3)C(=O)NC3CCCCC3)[nH]c(=O)c2c1C the results were PostGolgi ctrl 43*, PLAP activator 1.8, HePTP inh 5, tolC growth inh 89*, PostGolgi yeast -5 and E coli WT exp -15.
`S=C(c1cn(-c2ccccc2)nc1-c1cccs1)N1CCOCC1` gave HePTP inh 2.
CCCc1cc(C(=O)Cc2nc3ccccc3s2)c(O)cc1O was read as PostGolgi ctrl 14, PLAP activator 1.5, PostGolgi yeast 8 and E coli WT exp 8.
For O=C(c1ccccc1)c1cn[nH]c1-c1ccccc1O the results were PostGolgi ctrl 16, PLAP activator 2.2*, PostGolgi yeast -2 and E coli WT exp 4.
Screening CCSC1(CCC(=O)OC)C(C)=C(C)C(=O)N1Cc1ccccc1 (stereo not drawn) returned HePTP inh 8.
For CCCc1ccc(Oc2cn[nH]c2-c2ccc(O)c(C)c2O)cc1 the results were PostGolgi ctrl 92*, PLAP activator 2.2*, HePTP inh -3, tolC growth inh 100*, PostGolgi yeast 80* and E coli WT exp 12.
CCn1c(Cn2nnc(-c3ccccc3)n2)nnc1SCC(=O)N1CCOCC1 was read as PostGolgi ctrl 3, PLAP activator 1.2, HePTP inh 3, tolC growth inh 2, PostGolgi yeast 25 and E coli WT exp 5.
For COc1ccc(Cn2c(SCc3cc(C)ccc3C)nc3cc(OC)c(OC)cc3c2=N)cc1 the results were PostGolgi ctrl 63*, PLAP activator 1.2, PostGolgi yeast 76* and E coli WT exp 6.
`CCOc1ccccc1N1CCN(C(=O)c2cc(C)oc2C)CC1` gave PostGolgi ctrl 2, PLAP activator 1.6, HePTP inh 7, tolC growth inh -2, PostGolgi yeast 5 and E coli WT exp 2.
Screening CCN(Cc1ccccc1)C(c1ccc(C)cc1)c1nnnn1C(C)(C)CC (stereo not drawn) returned PostGolgi ctrl 9, PLAP activator 0.9, PostGolgi yeast 7 and E coli WT exp -9.
c1ccc(-c2n[nH]c(-c3ccccn3)n2)nc1 was read as PostGolgi ctrl -2, PLAP activator 2.8*, HePTP inh 4, tolC growth inh -3, PostGolgi yeast 13 and E coli WT exp 12.
Screening COc1ccc(-c2csc(Nc3ncccc3C)n2)cc1OC returned PostGolgi ctrl -2, PLAP activator 1, PostGolgi yeast 0 and E coli WT exp 5.
COc1ccccc1NC(=O)CSc1nc(O)cc(=O)n1-c1ccccc1OC was read as PostGolgi ctrl 35*, PLAP activator 1.3, HePTP inh 8, tolC growth inh 2, PostGolgi yeast -3 and E coli WT exp -11.

Bioassay records: PubChem BioAssay, several laboratories
